RGS4 act: RGS4 potentiation or activation. 310,000 compounds, 0.92% hits. AID 463111. B-score at 10 µM. HEK293 M3R/inducible RGS4, carbachol calcium flux Fluo4; hits give low values;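 active = B-score of the integrated calcium signal more than 4 SD below the library mean, with starting fluorescence not abnormally high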;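 also: negative B-score means reduced calcium response which marks RGS4 activation or potentiation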
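Reagent: ECmax carbachol challenge; Test system: M3R-expressing HEK293 line, RGS4 induced by doxycycline; Schedule: overnight RGS4 induction, 30 min dye load 37 °C, 20 min compound RT; Detection: calcium dye Fluo4 fluorescence; Read-out: Agonist-evoked peak-minus-minimum fluorescence over baseline, integrated ratio, B score.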
MrgX1 allo act: allosterically activates human MrgX1 receptor signaling | AID 588675 | 310,000 compounds, 0.63% hits | B-score at 10 µM | Q96LB2 | MrgX1-HEK293, Fluo-4 calcium flux, FDSS; hits give high values;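 active = plate-corrected calcium response at least 3 library SD above typical, normal starting fluorescence, not activating the receptor alone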;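 also: compound read alongside a low EC10 to EC30 dose of BAM8-22 agonist; peak minus trough fluorescence over baseline measured at the second addition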
Target sequence (Q96LB2 whole entry, looked up): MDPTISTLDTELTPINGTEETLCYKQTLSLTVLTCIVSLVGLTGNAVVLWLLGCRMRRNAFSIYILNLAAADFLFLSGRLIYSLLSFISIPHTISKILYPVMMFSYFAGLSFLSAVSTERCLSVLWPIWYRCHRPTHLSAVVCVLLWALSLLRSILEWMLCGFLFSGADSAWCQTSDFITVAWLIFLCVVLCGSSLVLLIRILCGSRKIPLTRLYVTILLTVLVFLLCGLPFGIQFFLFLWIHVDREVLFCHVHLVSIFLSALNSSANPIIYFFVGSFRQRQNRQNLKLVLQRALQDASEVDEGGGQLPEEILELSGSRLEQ
MrgX1 agonist: human MrgX1 receptor agonism, primary screen; Q96LB2; MrgX1-HEK293 cells, Fluo-4 calcium fluorescence, agonist mode; hits give high values; B-score at 10 µM; 310,000 compounds, 0.44% hits;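 active = calcium response B-score plate-corrected fluorescence ratio at least 3 library SD, with starting fluorescence B-score inside 5 SD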
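Material: MrgX1-expressing HEK293 cells; input: 15,000 cells per well; doses: test compound given as first of three sequential additions; schedule: overnight plating before 1 h dye loading; technique: Fluo-4 NW calcium-flux fluorescence, kinetic read; evaluation: baseline-normalised fluorescence change ratio, B-scored; control set: plate-wise positive and negative controls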
MrgX1 antag: blocks BAM8-22 activation of human MrgX1 receptor; MRGX1-HEK293 calcium flux, Fluo-4, BAM8-22 antagonism; hits give low values; B-score at 10 µM; 310,000 compounds, 1.3% hits;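 active = calcium-response B-score plate-corrected more than 3 library SD below zero, starting fluorescence within 5 deviations, no agonist response on first addition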;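 also: peak minus trough fluorescence over baseline after final BAM8-22 challenge near maximal dose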
RGS4 inh: inhibitors of human RGS4. P49798. HEK293 M3R/RGS4 inducible, Fluo-4 calcium flux; hits give high values; triggered by carbachol at its EC20. B-score at 10 µM. 310,000 compounds, 0.45% hits;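 active = B-score, a plate-corrected calcium signal, over three deviations above library mean, with baseline fluorescence within five deviations of library mean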;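 also: RGS4 expression induced by doxycycline in cells with stable M3 receptor; B-score is computed from the integrated fluorescence ratio over baseline after carbachol; higher B-score means a larger calcium signal and so more RGS4 inhibition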
Target sequence (P49798 whole entry, looked up): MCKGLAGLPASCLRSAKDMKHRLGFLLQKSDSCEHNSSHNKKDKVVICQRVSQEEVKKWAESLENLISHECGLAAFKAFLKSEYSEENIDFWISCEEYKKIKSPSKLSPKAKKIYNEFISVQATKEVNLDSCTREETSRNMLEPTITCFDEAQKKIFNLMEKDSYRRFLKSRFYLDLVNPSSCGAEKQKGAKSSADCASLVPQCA
Of the large screens only hits and unclear results are named; the others gave an inactive call. A selection: hits, their analogues and other compounds. The true share with any hit is near 3.5%.

Cc1ccc(N(C(=O)Cn2nnc3ccccc32)C(C(=O)NCc2ccco2)c2ccc(C)o2)cc1 (centres undefined)	none (no result: MrgX1 allo act, MrgX1 agonist, MrgX1 antag)
CC(O)(C#CCN1CCCCC1)c1ccccc1 (centres undefined)	none
NCC(c1ccccc1)(c1ccccc1)c1ccccc1	none
CN(C)c1ccc(/C=C(\C#N)C(=O)Nc2nc3c(s2)CCN(Cc2ccccc2)C3)cc1	MrgX1 agonist 49.6
O=C(O)c1ccccc1NS(=O)(=O)c1cccc(C(F)(F)F)c1	none
Cn1c(=O)c(C(=O)NNC(=O)c2ccccc2Br)c(O)c2ccccc21	MrgX1 allo act 8.45
O=C(Nc1cc(C(F)(F)F)ccc1N1CCOCC1)c1ccc(F)cc1	none
N#C/C(=C\c1ccc(N2CCCCC2)o1)C(=O)Nc1cccc(Br)c1	MrgX1 agonist 53
c1ccc(-c2cn3nc4c(nc3n2)CCCC4)cc1	RGS4 act -7
O=C(O)CCN1C(=O)c2ccc(NC(=O)CSc3ccccc3)cc2C1=O	none
N/C(=N\OC(=O)c1cccnc1)c1ccc(Cl)cc1Cl	MrgX1 antag -4.6
Oc1ccc(C=Nc2cccc3ccccc23)c(O)c1	none
CN1CCC(=C2c3ccccc3C=Cc3ccccc32)CC1	none
Cc1onc(-c2ccccc2)c1C(=O)Nc1ncc([N+](=O)[O-])s1	MrgX1 antag -4.5
CN(C(=O)C(C)(C)C)c1ccc(OCC(=O)N2CCc3ccccc3C2)cc1	RGS4 act -7.4
O=C(Nc1ccc(N2CCOCC2)cc1)c1ccc2nc(-c3ccco3)c(-c3ccco3)nc2c1	none
COc1cc(/C=C2\SC(N)=NC2=O)cc(Cl)c1O	MrgX1 agonist 29.9
CCOc1cc(/C=C2\SC(=S)N(NS(=O)(=O)c3ccc(C)cc3)C2=O)ccc1O	MrgX1 agonist 52
COc1cc(CNCCN2CCOCC2)ccc1OCC(=O)NC(C)(C)C	none
COc1ccc(-c2n(CC(=O)OC3CC(C)CCC3C(C)C)c3ccccc3[n+]2C)cc1 (centres undefined)	RGS4 act -7.3 (no result: MrgX1 allo act, MrgX1 agonist, MrgX1 antag)
Cc1nn(C)c(C)c1/C=N/N=C1\CCC2C3CCc4cc(O)ccc4C3CCC12C (centres undefined)	MrgX1 antag -5.6
CCN1C(=O)N/C(=C/c2ccc(C)o2)C1=O	none
COc1ccc(S(=O)(=O)n2nc(OC(=O)c3ccccc3)cc2N)cc1	none
COc1cc(-c2nnc(CSc3nnc(Nc4ccc(C(C)C)cc4)s3)o2)cc(OC)c1OC	none
O=C(/C=C/c1cccs1)NC(=S)NNC(=O)c1ccccc1O	MrgX1 agonist 63
COC(=O)c1cc2ccsc2n1CC(=O)N(C)C1CCCCC1	none
CC1(C)C(=O)OC(c2cccn2-c2ccc([N+](=O)[O-])cc2)C(C)(C)C1=O (centres undefined)	MrgX1 antag -5.05
Cc1cccc(NC(=O)CCC(=O)OCC(=O)c2ccc(Oc3ccc([N+](=O)[O-])cc3)cc2)c1	none
O=C(NC(=S)NNC(=O)c1cccs1)c1ccco1	MrgX1 agonist 28
CCOC(=O)CSc1nc2c(sc(=S)n2-c2ccccc2OC)c(=O)n1Cc1ccco1	MrgX1 agonist 39.7
CC(C)C(C(=O)O)N1C(=O)/C(=C/c2cccn2C)SC1=S (centres undefined)	none (no result: RGS4 act, RGS4 inh)
COc1ccc(OCc2n(CC(=O)OC3CC(C)CCC3C(C)C)c3ccccc3[n+]2C)cc1 (centres undefined)	MrgX1 antag -14.3
O=C(COC(=O)c1ccc(S(=O)(=O)NCc2ccco2)cc1)NC1CCCCC1	none
COc1ccc(OCc2csc(N)n2)cc1	none
O=Cc1cc(Br)c(OC(=O)N2CCOCC2)c(Br)c1	MrgX1 agonist 27
O=C(N/N=C/c1cc(Cl)ccc1O)c1ccncc1	MrgX1 antag -5.1
O=C(CCNS(=O)(=O)c1ccccc1)N1CCCCCC1	RGS4 act -7.1
O=C(/C=C/c1ccc(Cl)cc1)NC1CC2CCC1C2 (centres undefined)	MrgX1 allo act 7.2
CCn1cc(/C=C/C(=O)Nc2c(C)nn(Cc3ccccc3)c2C)cn1	none
CCC(C)(C)n1nnnc1C(CC(C)C)N1CCC(C(N)=O)CC1 (centres undefined)	none
CCN(CC)CCNc1nc(-c2ccccc2)nnc1C(F)(F)F	none
CCCCCCn1c(SCCCC)nc2c1c(=O)[nH]c(=O)n2C	none (no result: RGS4 act, RGS4 inh)
CC1Nc2ncnc(N3CCc4ccccc4C3)c2N(Cc2ccc(Br)cc2)C1=O (centres undefined)	RGS4 act -9
Cc1cccc(C)c1NC(=O)/C(=C/c1ccco1)c1ccccc1	MrgX1 allo act 12
O=C(CSc1nnc(-c2ccncc2)o1)NC1CCCCC1	none
Cc1c(Br)c([N+](=O)[O-])nn1C(C)C(=O)N1CCc2ccccc2C1 (centres undefined)	RGS4 act -9.3
COc1ccc(Cn2c(=O)n(Cc3ccco3)c(=N)c3c4c(sc32)COC(C)(C)C4)cc1	none (no result: RGS4 act, RGS4 inh)
CN1C(=O)/C(=C/c2ccccc2OCc2ccc(F)cc2)N(C)C1=S	RGS4 act -9.6, MrgX1 antag -5.2
Oc1c(Br)cc(Br)cc1C=NCc1ccccc1	none
CCN(CC)CCCNC(=O)Cn1ccc2ccccc2c1=O	none
Cc1cc(=O)[nH]c(N/N=C/c2cccs2)n1	none
Clc1ccc(CSc2snnc2-c2ccccc2)cc1	RGS4 act -7.2
Cc1cc2c(cc1C)/C(=N/NC(=O)c1ccccn1)CCC2	none
N#C/C(=C\c1ccccc1)C(=O)Nc1nncs1	MrgX1 allo act 8
COc1ccc(CC(=O)NC(=S)NNC(=O)COc2c(C)cccc2C)cc1	MrgX1 agonist 27.3
CCc1ccc(OCC(=O)NNC(=O)c2nn(CC)c(=O)c3ccccc23)cc1	MrgX1 allo act 9.6
Cc1c(CCC(=O)N2CCC[C@H]2C(=O)O)c(=O)oc2c(C)c3oc4c(c3cc12)CCCC4	MrgX1 allo act 7.23
Cc1nn(Cc2ccc(Cl)cc2)c(C)c1NC(=O)CSc1n[nH]c(C)c1[N+](=O)[O-]	MrgX1 antag -4.81
COc1ccc(N2C(=O)C(Cl)=C(NCc3ccccc3)C2=O)cc1	none
COc1ccc([C@@H]2[C@@H](C(=O)C(C)(C)C)N3N=Cc4ccccc4[C@@H]3C23C(=O)OC(C)(C)OC3=O)cc1OC	RGS4 act -7.2
Cc1ccc2[nH]c(=O)c(C(c3nnnn3C3CCCC3)N(Cc3cccnc3)Cc3ccco3)cc2c1 (centres undefined)	none
CC(C)c1ccc(N(CC(=O)NCCSCc2ccco2)S(C)(=O)=O)cc1	MrgX1 allo act 7.13
O=C(Nc1cccc(F)c1)/C(=C\c1cccnc1)NC(=O)c1ccco1	none
Cc1ccc(OCC(=O)N2CCN(S(=O)(=O)c3ccccc3[N+](=O)[O-])CC2)cc1	none
Cc1ccc(NC(=O)C(C)OC(=O)c2ccc(NC(=O)CC#N)cc2)cc1S(=O)(=O)N1CCOCC1 (centres undefined)	MrgX1 antag -4.54

From PubChem BioAssay
